Measurements of several laboratories.
Lines come from different studies, so protocols differ.
Target: Mitogen-activated protein kinase kinase kinase 20 (MAP3K20, Homo sapiens, UniProt Q9NYL2)

CCN1CCN(Cc2ccc(C(=O)Nc3ccc(C)c(Oc4ccc5c(c4)CC(=O)N5)c3)cc2C(F)(F)F)CC1 — remaining binding (binding; competition with immobilised ligand; 1 µM): 100%
C=CC(=O)N1CCC(C(=O)NCC(=O)N2CCN(c3nc(-c4cnc(N)nc4C(F)F)nc(N4CCOCC4)n3)CC2)CC1 — remaining binding (binding; competition with immobilised ligand; 1 µM): 100%
COc1cnc(Nc2cccc(S(N)(=O)=O)c2)nc1N1CCN(c2ccccc2)CC1 — remaining binding (binding; competition with immobilised ligand; 1 µM): 100%
F[C@@H]1CCN(c2nccc(-c3cnn4ncccc34)n2)C1 — remaining binding (binding; 1 µM): 76%
Cc1cc(-n2nc(Cc3cc(F)cc(C(F)(F)F)c3)nc2C)ccc1C(N)=O — remaining binding (cell-free assay; competition with immobilised ligand; 1 µM): 99%
CN(C)c1ncc(F)c(-c2cnn3ncccc23)n1 — remaining binding (binding; 1 µM): 96%
O=C(c1ccc(Nc2ncc(Cl)c(-c3ccc(Cl)s3)n2)cc1)N1CCC(N2CCCC2)CC1 — remaining binding (binding; competition with immobilised ligand; 1 µM): 65%
CN(C(=O)c1ccccc1)c1cc(N(C)c2ccc3c(c2)CCc2ccc(C(=O)NCCN4CCOCC4)cc2C3=O)ccc1F — remaining binding (cell-free assay; competition with immobilised ligand; 1 µM): 82%
O=C(NCC1CCOCC1)c1n[nH]cc1NC(=O)c1c(F)cccc1F — remaining binding (binding; competition with immobilised ligand; 1 µM): 100%
O=C(NCc1ncc(C(F)(F)F)cc1Cl)c1ccc2c(c1)C1(CCS(=O)(=O)CC1)[C@H](C1CC1)N2S(=O)(=O)c1ccc(F)cc1 — remaining binding (cell-free assay; competition with immobilised ligand; 1 µM): 100%
CN(CCCC(F)(F)F)c1nccc(-c2cnn3ncccc23)n1 — remaining binding (binding; 1 µM): 88%
Cc1cc(C)c(-n2ccn3nc(-c4cccnc4)cc23)cc1NC(=O)c1cc(C#N)cc(S(F)(F)(F)(F)F)c1 — remaining binding (cell-free assay; competition with immobilised ligand; 0.1 µM): 97.5%
FC(F)(F)Oc1cccc(-c2cnc3ccc(-c4ccncc4)nn23)c1 — remaining binding (binding; competition with immobilised ligand; 5 µM): 20%
O=C(c1ccc(Nc2nccc(-c3cc4ccccc4s3)n2)cc1)N1CCC(N2CCCC2)CC1 — remaining binding (binding; competition with immobilised ligand; 1 µM): 69%
C[C@@H]1CCN(c2nccc(-c3cnn4ncccc34)n2)C1 — remaining binding (binding; 1 µM): 100%
Cc1c(NC(=O)c2cc(C(N)=O)nc3cc(F)ccc23)c(C(F)(F)F)nn1Cc1ccc(C#N)cc1 — remaining binding (cell-free assay; competition with immobilised ligand; 1 µM): 100%
Cc1cnn2ncc(-c3ccnc(N(C)C)n3)c2c1 — remaining binding (binding; 1 µM): 95%
O=c1nc(-c2ccccn2)sc2ccccc12 — remaining binding (binding; competition with immobilised ligand; 1 µM): 87%
N[C@@H]1CCN(c2nccc(-c3cnn4ncccc34)n2)C1 — remaining binding (binding; 1 µM): 100%
O=C(NCCCN1CCOCC1)c1ccc(Nc2nccc(-c3cc4ccccc4s3)n2)cc1 — remaining binding (binding; competition with immobilised ligand; 1 µM): 62%
COc1cnc(Nc2cccc(S(N)(=O)=O)c2)nc1N1CCN(c2ccccc2)C(=O)C1 — remaining binding (binding; competition with immobilised ligand; 1 µM): 100%
C[C@@H](c1ccc(-n2cnc3c(N)ncnc32)cc1)N1CCc2nn(C)c(Cc3ccccc3)c2C1=O — remaining binding (binding; competition with immobilised ligand; 0.1 µM): 58%
